Measured values: PubChem BioAssay AID449754 (Broad Institute, 2010)
Inconclusive results are not listed. The source made the active and inactive calls.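 The calls were made as follows: active = compounds whose fitted caspase activation AC50 is no more than tenfold above the top tested dose; inconclusive = flat fit with 30 to 70% activity, or a failed fit; inactive = the rest.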

Tested on: MEF Bax/Bak KO A1-BIM, caspase-Glo luminescence, 3 h
Experiment: caspase signal in Bax-Bak null A1-BIM cells – cell-based, Bax-Bak knockout MEF, A1-2A-BIM, luminescence, counter-screen for A1 inhibitor project, dose response (AID 449754);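 also: counterscreen where caspase activation signals off-target toxicity not A1 inhibition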
In short: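 Material: Bax/Bak-knockout mouse embryonic fibroblasts expressing A1-2A-BIM | Quantity: 2500 cells per well, seeded one day before compound | Buffer or medium: RPMI-1640, 10% FBS | Incubation: 3 h compound at 37 °C, 1 h detection at RT | Signal: CaspaseGlo luminescence, reagent diluted 1:1 in 50 mM HEPES | Evaluation: Caspase activity from luminescent signal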

O=c1c(Cl)c(Cl)cnn1Cc1ccccc1Cl
AC50: > 35 µM (inactive)

CCOCCCNC(=O)c1ccc2c(c1)N=C(CC)c1cc(Br)ccc1S2
AC50: > 35 µM (inactive)

COc1cc(-c2cc(-c3ccccc3)nc(SCC(=O)Nc3nccs3)c2C#N)cc(OC)c1OC
AC50: > 35 µM (inactive)

O=C(Nc1ccc([N+](=O)[O-])cc1)C(Cc1ccccc1)N1C(=O)c2cccc3cccc(c23)C1=O (stereo not drawn)
AC50: > 35 µM (inactive)

Cn1cc([N+](=O)[O-])c(C(=O)Nc2cc(Oc3ccccc3)cc([N+](=O)[O-])c2)n1
AC50: > 35 µM (inactive)

COc1ccc(Oc2cc(NC(=O)c3nn(C)cc3[N+](=O)[O-])cc([N+](=O)[O-])c2)cc1
AC50: > 35 µM (inactive)

Cc1ccc(-c2nc(NC(=O)c3nn(C)cc3[N+](=O)[O-])sc2C)cc1C
AC50: 16.2 µM

COC(=O)[C@@]1(C)CC[C@]2(C)CC[C@@]3(C)C(=CC(=O)C4[C@@]5(C)CC[C@H](O)C(C)(C)[C@@H]5CC[C@]43C)[C@H]2C1 (stereo partly drawn)
AC50: > 35 µM (inactive)

Cc1ccc(N(Cc2cc(=O)[nH]c3ccccc23)C(=O)CCl)cc1
AC50: > 35 µM (inactive)

CCc1ccc2nc(N(CCCN(C)C)C(=O)c3ccc(S(=O)(=O)N4CCc5ccccc5C4)cc3)sc2c1
AC50: > 35 µM (inactive)

CC[C@H]1CN2CCc3cc(OC)c(OC)cc3[C@@H]2C[C@@H]1C[C@H]1NCCc2cc(OC)c(OC)cc21
AC50: > 35 µM (inactive)

Cc1ccc(Sc2c([N+](=O)[O-])c(=O)n(C)c3ccccc23)cc1
AC50: > 35 µM (inactive)

O=C(CN(c1ccc(Br)cc1)S(=O)(=O)c1ccc(Cl)c([N+](=O)[O-])c1)NCCc1ccccc1
AC50: > 35 µM (inactive)

CC(C)CC(NC(=O)c1ccc(Cl)cc1)C(=O)OCC(=O)c1ccc2c(c1)NC(=O)CO2 (stereo not drawn)
AC50: 6.3 µM

CCc1ccc(Oc2coc3cc(OCC(=O)Nc4cc(C)ccc4C)ccc3c2=O)cc1
AC50: > 35 µM (inactive)

N#Cc1c(C(F)(F)F)cc(-c2ccccc2)nc1SCC(=O)Nc1sc2c(c1C#N)CCC2
AC50: > 35 µM (inactive)

CCOC(=O)N1C(=O)[C@@](c2ccc(Cl)cc2)(C(C)C)N1C(=O)OCC
AC50: 35.1 µM

CCOc1cccc(C(=O)Nc2cccc(-c3nnc(-c4ccc(C)cc4)o3)c2)c1
AC50: 35.7 µM

O=C1/C(=C\c2c(NCCOCCO)nc3ccccn3c2=O)SC(=S)N1Cc1ccco1
AC50: > 35 µM (inactive)

CC1CCc2c(sc3nc(C(C)(C)C)nc(N4CCN(C(=O)CCl)CC4)c23)C1 (stereo not drawn)
AC50: 12.3 µM

CCc1nnc(NC(=O)CSc2nc(-c3ccccc3)cc(-c3ccc(F)cc3)c2C#N)s1
AC50: 35.8 µM

CC(C)c1cccc(-c2ccc3c(c2)S(=O)(=O)c2cccc(C(=O)NCc4ccccc4Cl)c2C3=O)c1
AC50: > 35 µM (inactive)

COc1ccccc1C(=O)Nc1ccnn1C1CCN(Cc2cn(C)c3ccccc23)CC1
AC50: > 35 µM (inactive)

O=C(COc1ccc(/C=N/NC(=O)c2cc3ccccc3o2)cc1Cl)Nc1ccccc1
AC50: 9.03 µM

N#Cc1cccnc1N1CCN(C(=O)c2cccc3c2C(=O)c2ccc(-c4ccc(Cl)c(C(F)(F)F)c4)cc2S3(=O)=O)CC1
AC50: > 35 µM (inactive)

Cc1cc(C)cc(Cn2ncc(Cl)c(Cl)c2=O)c1
AC50: > 35 µM (inactive)

COc1ccc(OC[C@@H](O)CNC(=O)c2cccc3c2C(=O)c2ccc(-c4ccc(F)cc4OCc4ccccc4)cc2S3(=O)=O)cc1
AC50: > 35 µM (inactive)

Cc1ccc(CS(=O)(=O)c2ncc(Cl)c(C(=O)Nc3nnc(C(C)C)s3)n2)cc1
AC50: > 35 µM (inactive)

CCCCNC(=S)N/N=C/c1ccc(OCC(=O)Nc2c(C)cc(C)cc2C)c(OC)c1
AC50: > 35 µM (inactive)

Clc1ccccc1CN(Cc1ccccc1)c1ncnc2nc[nH]c12
AC50: > 35 µM (inactive)

O=C(Oc1cccc(/C=N/Nc2nc(Nc3ccccc3)nc(N3CCOCC3)n2)c1)c1ccco1
AC50: > 35 µM (inactive)

O=C(/C=C/c1ccc(F)cc1)NC(=S)Nc1ccccc1C(=O)NC1CCCCC1
AC50: > 35 µM (inactive)

CC(=O)Nc1ncnc2c1c(-c1ccc(Cl)cc1)nn2C(C)(C)C
AC50: > 35 µM (inactive)
